mIAP inh: blocks mouse intestinal alkaline phosphatase; purified mouse IAP, CDP-Star luminescence, 30 min; inhibition, % at 10 µM; 0.2% of 330,000 active; AID 2806;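 active = inhibition of at least 40% at 10 µM in the primary screen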
hIAP act: increases human intestinal alkaline phosphatase activity. P09923. purified human IAP, CDP-Star luminescence, 30 min; hits give high values; 1 = vehicle-only enzyme, 0 = enzyme-free background. activation factor at 10 µM. 0.16% of 330,000 active. AID 2524;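 active = activation factor of the enzyme at least 2-fold when tested at 20 µM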
Target sequence (P09923 whole entry, looked up): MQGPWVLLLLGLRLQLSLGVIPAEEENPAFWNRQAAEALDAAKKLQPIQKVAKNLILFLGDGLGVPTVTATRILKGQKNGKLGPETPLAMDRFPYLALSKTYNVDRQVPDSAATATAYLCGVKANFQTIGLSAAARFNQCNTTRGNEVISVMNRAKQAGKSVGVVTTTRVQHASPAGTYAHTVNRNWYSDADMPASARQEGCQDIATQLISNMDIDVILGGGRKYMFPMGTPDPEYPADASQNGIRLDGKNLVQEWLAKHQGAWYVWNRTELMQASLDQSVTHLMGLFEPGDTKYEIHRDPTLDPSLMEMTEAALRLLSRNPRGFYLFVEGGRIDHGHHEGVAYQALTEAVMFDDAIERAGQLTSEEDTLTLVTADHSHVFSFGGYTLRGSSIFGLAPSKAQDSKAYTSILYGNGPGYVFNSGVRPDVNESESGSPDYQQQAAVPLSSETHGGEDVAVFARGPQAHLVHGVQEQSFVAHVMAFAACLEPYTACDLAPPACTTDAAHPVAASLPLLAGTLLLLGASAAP
bIAP inhibitor: blocks bovine intestinal alkaline phosphatase activity; purified bovine IAP, CDP-star luminescence, 30 min; inhibition, % at 20 µM; 190,000 tested, under 10 active; AID 1019;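 active = over 50% inhibition of intestinal alkaline phosphatase at 20 µM in the single-dose screen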
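Incubation: 30 min reaction at room temperature / Material: purified bovine intestinal alkaline phosphatase (IAP) enzyme / Input: enzyme at 1/65,000,000 dilution / Dosing: 20 µM single dose / Signal: CDP-star luminescence signal / Reagent: CDP-star chemiluminescent phosphatase substrate, 30 µM final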
hIAP block: human IAP inhibition; purified IAP, CDP-Star luminescence, 30 min; inhibition, % at 10 µM; 0.12% of 330,000 active; P09923; AID 2544;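 active = inhibition reaching a set limit with compound at 10 µM in the primary screen, cut at about 35% in these data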
bIAP activator: increases bovine intestinal alkaline phosphatase activity; 0.17% of 200,000 active; activation factor at 20 µM; purified bovine IAP, CDP-star luminescence, 30 min; hits give high values; fold of DMSO-control signal, blank-subtracted; AID 1016;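 active = activation factor of 2 or more at 20 µM, a signal rise over negative controls twice the positive control's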
mIAP act: mouse IAP activation. 0.24% of 330,000 active. muIAP, CDP-Star luminescence, 30 min; hits give high values; 1 = vehicle-only enzyme signal, 0 = enzyme-free wells. activation factor at 10 µM;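 active = activation factor of at least 2 at 20 µM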
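System: Mouse IAP enzyme | Also added: CDP-Star substrate | Dosing: Compounds dispensed in DMSO | Schedule: 30 min enzyme-substrate-compound incubation at room temperature | Technique: Chemiluminescence readout | Control set: DMSO-only wells and no-enzyme negative control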
mIAP inh conf: mouse IAP inhibition confirmation | shares compounds with mIAP inh | purified mouse IAP, CDP-Star luminescence, 30 min | inhibition, % at 10 µM | 4.7% of 11,000 active;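 active = inhibition of at least 40% at 10 µM in either of the two replicates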
Of the large screens only hits and unclear results are named; the others gave an inactive call (follow-up assays come after a bar, where shown). Shown are actives, neighbours in structure and some others; about 0.77% of the full set was active somewhere.

CCCCNS(=O)(=O)c1ccc2nc(-c3cccnc3)cc(C(=O)NCC(OC)OC)c2c1	none (no result: bIAP inhibitor, bIAP activator)
O=C(O)c1ccc2c(c1)C(=O)N(Cc1ccc3c(c1)OCO3)C2=O	none
C#CCOCCOCCOCCNc1nc(N2CCN(C(=O)CCCCCCCCCCNC(=O)[C@H](CO)n3cc(CCCSC)nn3)CC2)nc(N2CCN(C(=O)CCCCCCCCCCNC(=O)[C@H](CCCN=C(N)N)n3cc(C[C@@H](C)CC)nn3)CC2)n1	mIAP act 2.6 (no result: bIAP inhibitor, bIAP activator) | mIAP inh conf inactive
CC(=O)C(C)n1c(CN2CCN(C(=O)c3ccco3)CC2)nc2c1c(=O)n(C)c(=O)n2C (stereo unspecified)	none (no result: bIAP inhibitor, bIAP activator)
CC(=O)Oc1ccccc1C(=O)OCCN=C1NS(=O)(=O)c2ccccc21	none (no result: bIAP inhibitor, bIAP activator)
CC(C)(C)c1ccc(C(=O)NCC(=O)OCC(=O)N2CCCC2)cc1	none (no result: bIAP inhibitor, bIAP activator)
COc1ccc(C2=NOC(Cn3nc(-c4ccccc4)cc3C(=O)NCc3cccc(Br)c3)C2)cc1 (stereo unspecified)	mIAP act 3.8 (no result: bIAP inhibitor, bIAP activator) | mIAP inh conf inactive
Cc1sc(-n2c(C)cc(/C=C3\SC(=S)NC3=O)c2C)c(C#N)c1C	mIAP inh 50 | mIAP inh conf 64
O=C(Nc1ccc(Cl)cc1)NC1CCCCC1	none
COc1ccc(C2CC(c3ccccc3F)=NN2c2ccc(S(N)(=O)=O)cc2)cc1 (stereo unspecified)	mIAP act 2.1 (no result: hIAP act, bIAP inhibitor, hIAP block, bIAP activator) | mIAP inh conf inactive
O=C(CSc1nc2ccccc2c(=O)[nH]1)c1ccc(O)c(O)c1	mIAP inh 62 (no result: bIAP inhibitor) | mIAP inh conf 72
Cc1ccc(C(=O)Nc2ccncc2)cc1[N+](=O)[O-]	none (no result: bIAP inhibitor, bIAP activator)
Cc1cc(NC(=O)c2ccc(C)c(C)c2)no1	none (no result: bIAP inhibitor, bIAP activator)
Cc1ccc(C(=O)NNC(=S)NC(=O)c2ccccc2)cc1	none (no result: bIAP inhibitor, bIAP activator)
COC(=O)/C=c1/s/c(=C(/C#N)C(=O)N2CCCCC2)n(-c2ccccc2)c1=O	none
O=C(Nc1ccc(N2CCN(C(=O)c3ccccc3F)CC2)cc1)c1cncc(Br)c1	none (no result: bIAP inhibitor, bIAP activator)
COc1cc(/C=C/[N+](=O)[O-])ccc1OC(=O)c1cc2ccccc2oc1=O	mIAP inh 58 (no result: bIAP inhibitor, bIAP activator) | mIAP inh conf 49
COCc1ccc(CN2CCC(C(=O)Nc3cccc(-c4cccc(Cl)c4)c3)CC2)o1	mIAP act 2.7 (no result: bIAP inhibitor, bIAP activator) | mIAP inh conf inactive
CCCCn1c(N)c(N(CC(C)C)C(=O)CSCc2ccc(Cl)c(Cl)c2)c(=O)[nH]c1=O	none (no result: bIAP inhibitor, bIAP activator)
CCN(Cc1ccccc1)C(c1cc2cc(C)ccc2[nH]c1=O)c1nnnn1CCOC (stereo unspecified)	mIAP inh 56.4 | mIAP inh conf 57.4
O=C(Nc1ccccc1-c1ccccc1)NC1CC2CCCC(C1)N2Cc1ccc(F)cc1 (stereo unspecified)	bIAP activator 5.8, mIAP act 5 | mIAP inh conf inactive
O=C(Nc1cccc(-c2cccc(Cl)c2)c1)C1CCN(Cc2ccc(CO)o2)CC1	mIAP act 4 (no result: bIAP inhibitor, bIAP activator) | mIAP inh conf inactive
COc1cccc(NC(=O)CCC2CCN(C(=O)C3CC=CCC3)CC2)c1 (stereo unspecified)	none (no result: bIAP inhibitor, bIAP activator)
O=C(NCc1ccco1)Nc1cccc([N+](=O)[O-])c1	none (no result: bIAP inhibitor, bIAP activator)
COc1ccc(C2CC(c3ccccc3C(F)(F)F)=NN2c2ccc(S(N)(=O)=O)cc2)cc1 (stereo unspecified)	mIAP act 2.2 (no result: hIAP act, bIAP inhibitor, hIAP block, bIAP activator) | mIAP inh conf inactive
O=C(COC(=O)c1cc(=O)[nH]c2ccccc12)Nc1ccc(Cl)cn1	none (no result: bIAP inhibitor, bIAP activator)
C=CCSC1=N/C(=C\C=C\c2ccco2)C(=O)S1	mIAP inh 53 | mIAP inh conf 65
O=C(N/N=C/c1cccc(O)c1)c1cc(-c2ccccc2)nc2ccccc12	none (no result: bIAP inhibitor, bIAP activator)
CC(=O)Nc1ccc(C(=O)CN2C(=O)NC3(CCOc4ccccc43)C2=O)c(F)c1 (stereo unspecified)	none (no result: bIAP inhibitor, bIAP activator)
O=C(N/C=C/c1ccccc1)Nc1ccc(Cl)cc1	mIAP act 4 | mIAP inh conf inactive
CCOC(=O)c1c(C)[nH]c(C(=O)CN(C)CC(=O)Nc2ccccc2Cl)c1C	none (no result: bIAP inhibitor, bIAP activator)
N=C1/C(=C\c2ccc(SCc3ccco3)o2)C(=O)N=C2SC=NN12	mIAP inh 69 | mIAP inh conf 76
CCCCOc1ccc(CSCCNC(=S)Nc2ccccc2)cc1	none
Cc1cc(/C=C2\SC(=S)NC2=O)c(C)[nH]1	mIAP inh 70 | mIAP inh conf 87
O=C(NC[C@@H]1CC[C@@H](Cc2ccc(-c3ccccc3)cc2)O1)Nc1ccc(Br)cc1	mIAP act 4.2 (no result: hIAP act, bIAP inhibitor, hIAP block, bIAP activator) | mIAP inh conf inactive
C(=N\C(/N=C/c1ccco1)c1ccco1)/c1ccco1	mIAP inh 73 | mIAP inh conf 75
S=c1[nH]nc(COc2ccccc2)n1/N=C/C=C/c1ccco1	mIAP inh 50.8 (no result: bIAP inhibitor, bIAP activator) | mIAP inh conf 57.9
Cc1ccc(SCc2nc3ccccc3n2CC(=O)Nc2ccc(Cl)cc2)cc1	mIAP act 2.7 | mIAP inh conf inactive
Cn1c(=O)c2c(nc(Sc3ncnn3CC(=O)N3CCOCC3)n2C)n(C)c1=O	none (no result: bIAP inhibitor, bIAP activator)
COc1cccc(CN2CC(C(=O)NCC3CCOCC3)CCC2=O)c1 (stereo unspecified)	none (no result: bIAP inhibitor, bIAP activator)
CCCCCCC(=O)N=Nc1c(O)[nH]c2ccc([N+](=O)[O-])cc12	none
CCOc1ccc(S(=O)(=O)Nc2cc(Sc3ncn[nH]3)c3oc(=O)sc3c2)cc1	mIAP inh 72 | mIAP inh conf 82
CCc1cccc(C)c1NC(=O)CN(C)C1=NS(=O)(=O)c2ccccc21	none (no result: bIAP inhibitor, bIAP activator)
COc1ccc(C(C(=O)NC2CCCC2)N(Cc2cccnc2)C(=O)Cc2cccs2)cc1OC (stereo unspecified)	none (no result: bIAP inhibitor, bIAP activator)
COc1ccc(NC(=O)NC23CC4(C)CC(C)(CC(C)(C4)C2)C3)cc1	mIAP act 3.1 | mIAP inh conf inactive
Cc1cc(C)cc(NC(=O)Cn2c(-c3ccccc3Cl)nc3ccccc32)c1	mIAP act 2.8 | mIAP inh conf inactive
COCCn1nnnc1C(c1cc2cc(C)ccc2[nH]c1=O)N1CCCCCC1 (stereo unspecified)	mIAP inh 67.1 | mIAP inh conf 70.4
Nc1nc(-c2cccs2)cs1	mIAP inh 46 | mIAP inh conf 52
Cc1cc(-c2csc(N)n2)c(C)n1Cc1ccco1	mIAP inh 51 | mIAP inh conf 43
Cc1cccc(OCC(=O)N(C)c2c(N)n(Cc3ccccc3)c(=O)[nH]c2=O)c1C	none (no result: bIAP inhibitor, bIAP activator)
COc1ccc(CN2C3CCCC2CC(NC(=O)Nc2cccc(C)c2)C3)cc1 (stereo unspecified)	mIAP act 11.9 | mIAP inh conf inactive
CCc1ccc2nc(NC(=O)CN3C(=O)NC4(CCCC4)C3=O)sc2c1	none (no result: bIAP inhibitor, bIAP activator)
O=C(Nc1c(Cl)ccc2nsnc12)c1ccc([N+](=O)[O-])o1	none (no result: bIAP inhibitor, bIAP activator)
Nc1ncc(Br)cc1S(=O)(=O)Nc1cc(C(F)(F)F)cc(C(F)(F)F)c1	none (no result: bIAP inhibitor, bIAP activator)
CCc1cc(Cn2nc(-c3ccccc3)cc2C(=O)NCc2cccc(Br)c2)on1	mIAP act 6.6 (no result: bIAP inhibitor, bIAP activator) | mIAP inh conf inactive
Cc1ccc(C(=O)NC2CCN(CC(=O)NC3CCC(C)CC3)CC2)cc1 (stereo unspecified)	none (no result: bIAP inhibitor, bIAP activator)
CCCc1cc(=O)n2nc(N3CCC(C(=O)NCc4ccc(C)o4)CC3)sc2n1	none (no result: bIAP inhibitor, bIAP activator)
Cc1cccc(NC(=S)NC2CC3CCCC(C2)N3CC(C)C)c1 (stereo unspecified)	mIAP act 2.5 | mIAP inh conf inactive
O=C(c1cccc(S(=O)(=O)Nc2ccc(F)cc2)c1)N1CCCC1	none (no result: bIAP inhibitor, bIAP activator)

Screens as filed in PubChem BioAssay.
